The nature of data set [1]: Microsomal stability in human liver microsomes assessed as parent compound remaining measured after 30 mins by LC-MS/MS analysis. Format: ADME, Microsome. Particulars: read-out: Stability. (Liver microsomes are vesicles of endoplasmic reticulum, rich in cytochrome P450 enzymes.)
Data set [2] is described as follows: Microsomal stability in rat liver microsomes assessed as parent compound remaining measured after 30 mins by LC-MS/MS analysis. It counts as ADME, Microsome. Particulars: read-out: Stability; call rule not given here.
Data set [3] relates to Severe acute respiratory syndrome coronavirus 2. Description: Binding affinity to recombinant SARS-CoV-2 PLpro extracted from Escherichia coli BL21 (DE3) cells assessed as change in melting temperature at 1000 uM by DSF analysis.
The nature of data set [4]: Microsomal stability in mouse liver microsomes assessed as parent compound remaining measured after 30 mins by LC-MS/MS analysis. Format: ADME, Microsome. The settings on record: read-out: Stability.
For data set [5], the system named is Severe acute respiratory syndrome coronavirus 2. Description: Inhibition of recombinant SARS-CoV-2 PLpro extracted from Escherichia coli BL21 (DE3) cells in presence of CHAPS detergent by microplate reader analysis. The procedure, abridged: (§1)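 SARS-CoV-2 PLpro enzymatic inhibition run with and without 1 mM CHAPS detergent; GRL0617 served as positive control.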

Data set [6] in a line: Selectivity ratio of CC50 for cytotoxicity against human HepG2 cells to CC50 for African green monkey Vero cells. Format: toxicity, cell-based. The settings on record: HepG2 cells and Vero cells.
The test system of data set [7] is Severe acute respiratory syndrome coronavirus 2. Put plainly: Inhibition of recombinant SARS-CoV-2 PLpro extracted from Escherichia coli BL21 (DE3) cells in absence of CHAPS detergent by microplate reader analysis. An outline of the steps:
as §1

Data set [8] shares this test system. Description: Inhibition of recombinant SARS-CoV-2 PLpro extracted from Escherichia coli BL21 (DE3) cells in presence of 0.01% triton by microplate reader analysis.
The test system is the same in data set [9]. Description: Inhibition of recombinant SARS-CoV-2 PLpro extracted from Escherichia coli BL21 (DE3) cells in absence of 0.01% triton by microplate reader analysis.

In general, ΔTm refers to the shift of the melting midpoint relative to a reference.

Some results are limits rather than exact numbers.

In the case of `CNC(=O)c1ccc(-c2ccc3nccc(NC4CCNCC4)c3n2)cn1`, the remaining at 0.5 h in data set [1] worked out at 94.4%; in data set [2], 97.4%; in [4], 93.4%. The shift in melting temperature (ΔTm) in [3] is more than 1 °C.

Take `COc1ccc(-c2ccc3nccc(N[C@@H]4CCNC4)c3n2)cn1`: the remaining at 0.5 h in data set [1] came to 54.6%. Moreover, the inhibition result in data set [5] and in data set [7] was “Active; Compound Is Not An Aggregator” throughout. Further, in data set [3], the thermal shift (ΔTm) is more than 1 °C. Also, in [6], the selectivity ratio is 2.

As to `CN1CCC(Nc2ccnc3ccc(-c4ccc(C(=O)NCCO)nc4)nc23)CC1`, the figures for the remaining at 0.5 h in [1], in data set [2] and in [4] were 95.5%, 94.2% and 97.3%, respectively. The thermal shift (ΔTm) in data set [3] is more than 1 °C.

Consider `Cn1ccc(-c2ccc3nccc(N[C@@H]4CCNC4)c3n2)cc1=O`, for which the remaining at 0.5 h in data set [1] is 98%; in [2], 94.3%; in data set [4] it was more than 99%. Also, the ΔTm in data set [3] is more than 1 °C. Also, the inhibition entry in data set [8] and in [9] was “Active; Compound Is Not An Aggregator” in each case. For the same molecule, in data set [6], the selectivity ratio came out at 2.

`CS(=O)(=O)c1cccc(-c2ccc3nccc(N4CCNCC4)c3n2)c1`: the remaining at 0.5 h in data set [1] was determined as 55.1%. In addition, the ΔTm in data set [3] is more than 1 °C.

The values above are taken from ChEMBL document CHEMBL6087445, “Discovery of Non-Covalent Inhibitors for SARS-CoV-2 PLpro: Integrating Virtual Screening, Synthesis, and Experimental Validation” (ACS Med Chem Lett, 2024).
